Experimental data taken from ChEMBL document CHEMBL5030505, “Assessment of NR4A Ligands That Directly Bind and Modulate the Orphan Nuclear Receptor Nurr1” (J Med Chem, 2020).
Activity calls are given as the source filed them. The rule behind the calls is not given here.

How the values were obtained:
Type in all cases: cell-based
[1] = molecular target: Nuclear receptor subfamily 4 group A member 2 (Homo sapiens) (UniProt P43354); experiment: Modulation of full length human Nurr1 expressed in PC12 cells co-transfected with luciferase reporter plasmid harboring NurRE response element assessed as increase in luciferase activity incubated for 18 hrs by luciferase-reporter gene assay; conditions: PC-12, filed as modulator, dose 0.002-200 µM
Summary of the method: (§1)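 Here PC12 cells (FK-12 medium, 15% horse serum, 2.5% FBS, 37°C, 5% CO2) received full-length Nurr1 (2 μg) without RXRα, plus 3xNBRE- or 3xNurRE-luciferase reporter (6 μg), for 18 h. Cells were replated at 10,000/well for 4 h, then treated with ligand or vehicle in quadruplicate for 18 h. Luciferase luminescence was normalized to vehicle-treated cells. Results are mean ± s.e.m. (n=4) from 2 independent experiments, with one-way ANOVA against vehicle.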

[2] = molecular target: Nuclear receptor subfamily 4 group A member 2 (Homo sapiens) (UniProt P43354); experiment: Modulation of full length human Nurr1 expressed in HEK293T cells co-transfected with luciferase reporter plasmid harboring NurRE response element assessed as increase in luciferase activity incubated for 18 hrs by luciferase-reporter gene assay; conditions: filed as modulator, dose 0.002-200 µM
Summary of the method: (§2)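 Full-length Nurr1 plasmid, alone (2 μg) or 1 μg plus full-length RXRα (1 μg), cotransfected with 3xNBRE- or 3xNurRE-luciferase reporter (6 μg) using Lipofectamine 2000, 18 h. Cells replated at 10,000/well for 4 h. Four ligand concentrations, or vehicle (water, ethanol or DMSO), added in quadruplicate for 18 h. Luciferase read. Fold change vs vehicle, mean ± s.e.m., one-way ANOVA vs vehicle.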

HEK-293T = experiment: Cytotoxicity in human HEK293T cells assessed as reduction in cell viability at 0.02 to 200 uM incubated for 18 hrs by Cell Titer-Glo assay; conditions: dose 0.02-200 µM
Summary of the method: (§3)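 Cells seeded at 1.5 million per 10-cm dish. Next day they were replated at 10,000 cells/well and rested 4 h. Ligand or vehicle (water, ethanol or DMSO, by ligand) was added in dose-response format in quadruplicate. After 18 h, viability was read by CellTiter-Glo luminescence. Data are mean ± s.e.m., generally representative of 2 independent experiments. One-way ANOVA versus vehicle.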

[3] = molecular target: Nuclear receptor subfamily 4 group A member 2 (Homo sapiens) (UniProt P43354); experiment: Modulation of full length human Nurr1 expressed in PC12 cells co-transfected with RXRalpha and luciferase reporter plasmid harboring NBRE response element assessed as increase in luciferase activity incubated for 18 hrs by luciferase-reporter gene assay; conditions: PC-12, filed as modulator, dose 0.0002-200 µM
Summary of the method: (§4)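 PC12 cells were grown at 37°C and 5% CO2 in […] medium with 15% horse serum and 2.5% FBS. They were transfected with full-length Nurr1 (1 μg) plus full-length RXRα (1 μg) and 3xNBRE- or 3xNurRE-luciferase reporter (6 μg) for 18 h, then replated at 10,000 cells/well for 4 h. Ligand or vehicle (water, ethanol or DMSO) was added in quadruplicate for 18 h. Luminescence was read as fold change over vehicle. Results are mean ± s.e.m., n=4, from 2 independent experiments, analysed by one-way ANOVA against vehicle.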

[4] = molecular target: Nuclear receptor subfamily 4 group A member 2 (Homo sapiens) (UniProt P43354); experiment: Modulation of full length human Nurr1 expressed in SKNBE(2) cells co-transfected with RXRalpha and luciferase reporter plasmid harboring NBRE response element assessed as increase in luciferase activity incubated for 18 hrs by luciferase-reporter gene assay; conditions: SKNBE2, filed as modulator, dose 0.0002-200 µM
Summary of the method: (§5)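 SK-N-BE(2)-C cells were kept in 1:1 EMEM/F12 with 10% FBS at 37°C and 5% CO2. They were cotransfected with full-length Nurr1 (1 μg), full-length RXRα (1 μg) and 3xNBRE- or 3xNurRE-luc reporter (6 μg) for 18 h, replated at 10,000 cells/well for 4 h, and then treated with ligand or vehicle in quadruplicate for 18 h. The readout was luciferase luminescence as fold over vehicle, reported as mean ± s.e.m. (n=4) from 2 independent experiments, one-way ANOVA.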

SKNBE2 = experiment: Modulation of Gal4-fused VP16 expressed in SKNBE(2) cells co-transfected with UAS repoter gene assessed as increase in luciferase activity at 0.02 to 200 uM incubated for 18 hrs by luciferase reporter gene assay; conditions: Human alphaherpesvirus 2, filed as modulator, dose 0.02-200 µM
Summary of the method: (§6)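 Cells in 10-cm dishes were transfected with Gal4-VP16 expression plasmid (2 μg) plus 5xUAS-luciferase reporter (2 μg) for 18 h. They were replated at 10,000 cells/well for 4 h, then given ligand or vehicle (water, ethanol or DMSO) in quadruplicate for 18 h. Luciferase was read with Britelite Plus. Fold change is versus vehicle-treated cells, with one-way ANOVA versus vehicle.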

PC-12 [5] = experiment: Cytotoxicity in rat PC-12 cells assessed as reduction in cell viability at 0.02 to 200 uM incubated for 18 hrs by Cell Titer-Glo assay; conditions: pc-12, 18 h, dose 0.02-200 µM; summary of the method: as §3
[6] = molecular target: Nuclear receptor subfamily 4 group A member 2 (Homo sapiens) (UniProt P43354); experiment: Modulation of full length human Nurr1 expressed in SKNBE(2) cells co-transfected with RXRalpha and luciferase reporter plasmid harboring NurRE response element assessed as increase in luciferase activity incubated for 18 hrs by luciferase-reporter gene assay; conditions: SKNBE2, filed as modulator, dose 0.0002-200 µM; summary of the method: as §5
[7] = molecular target: Nuclear receptor subfamily 4 group A member 2 (Homo sapiens) (UniProt P43354); experiment: Modulation of full length human Nurr1 expressed in PC12 cells co-transfected with RXRalpha and luciferase reporter plasmid harboring NurRE response element assessed as increase in luciferase activity incubated for 18 hrs by luciferase-reporter gene assay; conditions: PC-12, filed as modulator, dose 0.0002-200 µM; summary of the method: as §4
[8] = molecular target: Nuclear receptor subfamily 4 group A member 2 (Homo sapiens) (UniProt P43354); experiment: Modulation of full length human Nurr1 expressed in HEK293T cells co-transfected with RXRalpha and luciferase reporter plasmid harboring NurRE response element assessed as increase in luciferase activity incubated for 18 hrs by luciferase-reporter gene assay; conditions: filed as modulator, dose 0.0002-200 µM; summary of the method: as §2
HEK293T = experiment: Modulation of Gal4-fused VP16 expressed in HEK293T cells co-transfected with UAS repoter gene assessed as increase in luciferase activity at 0.02 to 200 uM incubated for 18 hrs by luciferase reporter gene assay; conditions: Human alphaherpesvirus 2, filed as modulator, dose 0.02-200 µM; summary of the method: as §6
SK-N-BE(2) = experiment: Cytotoxicity in human SKNBE2 cells assessed as reduction in cell viability at 0.02 to 200 uM incubated for 18 hrs by Cell Titer-Glo assay; conditions: dose 0.02-200 µM; summary of the method: as §3
PC-12 [9] = experiment: Modulation of Gal4-fused VP16 expressed in PC12 cells co-transfected with UAS repoter gene assessed as increase in luciferase activity at 0.02 to 200 uM incubated for 18 hrs by luciferase reporter gene assay; conditions: Human alphaherpesvirus 2, filed as modulator, dose 0.02-200 µM; summary of the method: as §6
[10] = molecular target: Nuclear receptor subfamily 4 group A member 2 (Homo sapiens) (UniProt P43354); experiment: Modulation of full length human Nurr1 expressed in HEK293T cells co-transfected with RXRalpha and luciferase reporter plasmid harboring NBRE response element assessed as increase in luciferase activity incubated for 18 hrs by luciferase-reporter gene assay; conditions: filed as modulator, dose 0.0002-200 µM; summary of the method: as §2
[11] = molecular target: Nuclear receptor subfamily 4 group A member 2 (Homo sapiens) (UniProt P43354); experiment: Modulation of full length human Nurr1 expressed in PC12 cells co-transfected with luciferase reporter plasmid harboring NBRE response element assessed as increase in luciferase activity incubated for 18 hrs by luciferase-reporter gene assay; conditions: PC-12, filed as modulator, dose 0.002-200 µM; summary of the method: as §1
[12] = molecular target: Nuclear receptor subfamily 4 group A member 2 (Homo sapiens) (UniProt P43354); experiment: Modulation of full length human Nurr1 expressed in SKNBE(2) cells co-transfected with luciferase reporter plasmid harboring NurRE response element assessed as increase in luciferase activity incubated for 18 hrs by luciferase-reporter gene assay; conditions: SKNBE2, filed as modulator, dose 0.002-200 µM
[13] = molecular target: Nuclear receptor subfamily 4 group A member 2 (Homo sapiens) (UniProt P43354); experiment: Modulation of full length human Nurr1 expressed in SKNBE(2) cells co-transfected with luciferase reporter plasmid harboring NBRE response element assessed as increase in luciferase activity incubated for 18 hrs by luciferase-reporter gene assay; conditions: SKNBE2, filed as modulator, dose 0.002-200 µM
[14] = molecular target: Nuclear receptor subfamily 4 group A member 2 (Homo sapiens) (UniProt P43354); experiment: Modulation of full length human Nurr1 expressed in HEK293T cells co-transfected with luciferase reporter plasmid harboring NBRE response element assessed as increase in luciferase activity incubated for 18 hrs by luciferase-reporter gene assay; conditions: filed as modulator, dose 0.002-200 µM; summary of the method: as §2

Chain of Nuclear receptor subfamily 4 group A member 2 (Homo sapiens) (P43354 whole entry, the tested form may be a part): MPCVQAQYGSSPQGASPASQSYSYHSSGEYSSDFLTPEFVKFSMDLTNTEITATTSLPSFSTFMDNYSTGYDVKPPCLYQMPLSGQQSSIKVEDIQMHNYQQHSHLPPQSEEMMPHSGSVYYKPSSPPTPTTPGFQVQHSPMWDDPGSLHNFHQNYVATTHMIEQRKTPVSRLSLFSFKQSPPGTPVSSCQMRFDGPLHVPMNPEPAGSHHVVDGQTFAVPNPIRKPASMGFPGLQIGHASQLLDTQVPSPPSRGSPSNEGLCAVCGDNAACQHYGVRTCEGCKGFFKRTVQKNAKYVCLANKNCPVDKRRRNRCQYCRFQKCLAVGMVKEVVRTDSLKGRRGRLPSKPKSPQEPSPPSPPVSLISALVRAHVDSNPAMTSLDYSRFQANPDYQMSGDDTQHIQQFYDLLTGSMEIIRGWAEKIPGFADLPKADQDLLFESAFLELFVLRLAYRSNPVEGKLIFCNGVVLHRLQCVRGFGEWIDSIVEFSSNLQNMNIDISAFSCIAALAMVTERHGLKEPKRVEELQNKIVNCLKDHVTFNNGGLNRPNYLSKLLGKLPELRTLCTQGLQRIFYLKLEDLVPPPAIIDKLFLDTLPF

Activity [1]: Dose-Dependent Effect
Activity [2]: Dose-Dependent Effect
Activity [3]: Dose-Dependent Effect
Activity [4]: Dose-Dependent Effect
Activity [6]: Dose-Dependent Effect
Activity [7]: Dose-Dependent Effect
Activity [8]: Dose-Dependent Effect
Activity [10]: Dose-Dependent Effect
Activity [11]: Dose-Dependent Effect
Activity [12]: Dose-Dependent Effect
Activity [13]: Dose-Dependent Effect
Activity [14]: Dose-Dependent Effect
SMILES: COc1ccc(-c2cc3onc(-c4ccccc4)c3c(=O)n2C)cc1
Activity (HEK-293T): Non-Toxic
Activity (SKNBE2): Active
Activity (PC-12 [5]): Non-Toxic
Activity (HEK293T): Active
Activity (SK-N-BE(2)): Non-Toxic
Activity (PC-12 [9]): Active
